Data taken from ChEMBL document CHEMBL5030567, “Macrocyclic Inhibitors of HGF-Activating Serine Proteases Overcome Resistance to Receptor Tyrosine Kinase Inhibitors and Block Lung Cancer Progression” (J Med Chem, 2021).
Active and inactive are the calls of the source. The rule behind the calls is not given here. Numbered stars: 1 amine (or outer) side, 2 acyl side, 3 side chain; on linkers, the order of the positions; unused ones are H or OH. Square brackets hold non-standard residues; d marks the D form. Peptide text beside a SMILES is read from it. X1 = N=C(N)NCCC[C@H](N[*:1])C(=O)c1nc2ccc(C(=O)[*:2])cc2s1

What was measured:
[1] = Half life in mouse plasma at 20 mg/kg, ip; format: ADME, organism-based; conditions: in vivo, 20 mg/kg
[2] = biological target: T1, Hepatocyte growth factor activator serine protease (Homo sapiens) (UniProt Q04756); test: Inhibition of recombinant human HGFA serine protease domain mediated pro-HGF activation preincubated for 30 mins followed by pro-HGF addition and measured after 1 hr by immunoblotting analysis
T1 sequence (whole entry): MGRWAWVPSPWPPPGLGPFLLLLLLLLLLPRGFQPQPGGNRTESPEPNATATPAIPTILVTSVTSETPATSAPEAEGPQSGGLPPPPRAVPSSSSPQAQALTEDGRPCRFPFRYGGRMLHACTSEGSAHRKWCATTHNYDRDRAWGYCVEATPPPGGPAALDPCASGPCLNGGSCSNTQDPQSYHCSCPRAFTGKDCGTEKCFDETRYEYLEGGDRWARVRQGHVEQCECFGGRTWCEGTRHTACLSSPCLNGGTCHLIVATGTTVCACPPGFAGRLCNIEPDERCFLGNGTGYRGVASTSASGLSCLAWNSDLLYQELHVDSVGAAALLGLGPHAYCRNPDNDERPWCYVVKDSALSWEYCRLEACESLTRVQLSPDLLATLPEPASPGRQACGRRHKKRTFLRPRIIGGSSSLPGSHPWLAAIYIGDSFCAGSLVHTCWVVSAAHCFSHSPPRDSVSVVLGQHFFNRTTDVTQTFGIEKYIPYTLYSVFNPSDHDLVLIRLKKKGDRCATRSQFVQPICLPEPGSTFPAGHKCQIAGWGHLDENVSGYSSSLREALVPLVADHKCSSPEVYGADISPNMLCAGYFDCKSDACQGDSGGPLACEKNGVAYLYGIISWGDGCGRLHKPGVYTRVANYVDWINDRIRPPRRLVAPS
In short: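 Recombinant pro-HGF (10 ng) incubated one hour with matriptase (1 nM), hepsin (10 nM) or HGFA (5 nM), with or without inhibitor. Processing detected by immunoblot with a polyclonal antibody recognizing pro-HGF and the HGF alpha and beta chains; active HGF served as positive control.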

Serine protease hepsin = Serine protease hepsin (Homo sapiens, UniProt P05981); test: Inhibition of recombinant human C-terminal 10-His tagged hepsin (Arg45 to Leu417) expressed in mouse myeloma cells using Boc-QAR-AMC as substrate preincubated for 30 mins followed by substrate addition by fluorescence based assay; format: single protein
In short: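 Inhibitor in 11-point serial dilution (0-20 µM final, 2% DMSO) pre-incubated 30 min at room temperature with enzyme in TNC buffer (25 mM Tris, 150 mM NaCl, 5 mM CaCl2, 0.01% Triton X-100, pH 8). […] Hepsin activated beforehand 24 h at 37°C. Fluorescence ex 380/em 460 nm kinetic; four-parameter fit of velocities; mean of three experiments.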

Coagulation factor X = Coagulation factor X (Homo sapiens, UniProt P00742); test: Inhibition of recombinant C-terminal 10His-tagged human coagulation factor 10a (Leu24 to Lys488 residues) expressed in baculovirus infected Sf9 insect cells using Bz-Ile-Glu-Gly-Arg-pNA as substrate preincubated for 30 mins followed by substrate addition by chromogenic assay

## CC(=O)N[C@@H](CO)C(=O)N[C@@H](CCCCN)C(=O)N[C@@H](CC(C)C)C(=O)N[C@@H](CCCNC(=N)N)C(=O)c1nc2ccc(C(=O)N[C@H](C(N)=O)C(C)C)cc2s1 (Ac-SKL[X1]V-NH2)
[1]
  t1/2: 2 h
[2]
  inhibition: Active
Serine protease hepsin
  IC50: 0.38 nM
Coagulation factor X
  IC50: 770 nM
